# Measured values as given in ChEMBL document CHEMBL4513216, “Probing the Open Global Health Chemical Diversity Library for Multistage-Active Starting Points for Next-Generation Antimalarials” (ACS Infect Dis, 2020).
# Test: Toxicity liver stage against HepG2, at 10uM
# Type: cell-based
# Design: test concentration 10 uM, cell line HepG2-A16-CD81EGFP
# Conditions: human, HepG2-A16-CD81EGFP cells; read-out: INHIBITION
# How it was run: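 Uninfected HepG2-A16-CD81EGFP cells, 3 × 10^3 per well, 1536-well, plated on prespotted compound at 10 μM final, parasite-free screening media added to match infected plates; puromycin 10 μM positive, DMSO 0.5% negative; run in parallel with 48 h PbLuc assay at 37 °C, 5% CO2; viability by CellTiter-Glo luminescence, normalized to controls.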
row,Compound,cytotoxicity at 10 µM
1,CCNC(=O)COc1cc(CC)c2c(C)nn(-c3ccc(C)cc3)c2n1,0.409%
2,O=C(NCc1ccc(F)cc1)NCC(O)(c1ccco1)C1CC1 (stereo unspecified),-115%
3,CS(=O)(=O)N1CCCC1CS(=O)(=O)c1ccccc1 (stereo unspecified),1.01%
4,O=C([C@@H]1COC[C@H]2CN(CC3CCCC3)C[C@H]21)N1CCOCC1,14.9%
5,CC(=O)NCC(=O)N1Cc2cc(C#N)ccc2C1c1cnco1 (stereo unspecified),1.06%
6,Cc1nc(CN2CCc3nc(N4CCCC4)nc(NC(C)C)c3C2)cs1,2.72%
7,CC(C)N1CCc2ncn(C)c2C1C(=O)NCCN1CCCC1 (stereo unspecified),-0.511%
8,Cc1cnc(N2CCc3c(CN(C)Cc4ccco4)cncc3C2)nc1,4.15%
9,c1cc(CN2CC[C@H]3C[C@H](c4nc(C5CC5)cs4)O[C@@H]3C2)ccn1,8.81%
10,CCCN1Cc2cc(Br)ccc2OCC1=O,3.72%
11,CC(C)CNC(=O)c1c(-n2cnnn2)sc2c1CCCC2,10.8%
12,Cn1c(N)c2c(=O)n(C)c(-c3ccc(Cl)cc3Cl)cc2c(C#N)c1=O,-5.43%
13,COCCNC(=O)c1sc(Nc2ccc(Cl)cn2)nc1C,32.4%
14,COc1cccc(N2CCN(CC(O)c3cc(C)ccc3C)CC2)c1 (stereo unspecified),4.91%
15,Cc1cc(NC(=O)C(C)Cn2cc(Br)cn2)no1 (stereo unspecified),-2.04%
16,C=C/C=c1\c(=C/C)oc2c(NCc3ccccc3)nc(C)nc12,24.8%
17,Clc1cccc(-n2cnnn2)c1N1CCCCC1,17.4%
18,CN1CCCC(c2cncc(-c3cccc(C(F)(F)F)c3)n2)C1 (stereo unspecified),8.92%
19,CNc1nc(C2CCN(C(=O)CC3CCCC3)C2)nc2c1CN(C)CC2 (stereo unspecified),-40.4%
20,COCc1ccc(C(=O)N2CCC(c3cc4nccnc4[nH]3)CC2)cc1,-39%
21,CNc1nc(C2CCCN2C(C)=O)nc2c1CN(C1CCCC1)CC2 (stereo unspecified),-9.44%
22,O=C(NC(c1ccc(Cl)cc1)C(F)(F)F)c1nc(=O)[nH][nH]1 (stereo unspecified),11.5%
23,O=C(c1cnc2n1CCCC2)N1CCCC1,-10.6%

row,Compound,cytotoxicity at 10 µM
1,Cc1cccc(C)c1OCCCN1CCN(CC2CCCO2)CC1 (stereo unspecified),9.09%
2,CCC(O)CN1CCN(C(=O)CCSC)CC1 (stereo unspecified),-3.5%
3,O=S(=O)(N1CCC(n2cccc2)CC1)N1CCCC1c1ccco1 (stereo unspecified),12.7%
4,CC(=O)NC1CCCN(c2nc3ccccc3cc2CO)C1 (stereo unspecified),-50.1%
5,COc1ccccc1CCN(C)C(C)c1nc(-c2cccnc2)no1 (stereo unspecified),-2.04%
6,Cc1ccccc1Cc1nc(CSc2nnc(N)n2C2CC2)no1,18%
7,CCN(CC)CC(=O)N1CCN(CCCc2ccncc2)CC1,-60.5%
8,Cc1cc(NC(=O)NCc2ccc(S(=O)(=O)N3CCCC3)s2)no1,-2.24%
9,CN(C)c1nc(N)nc(CN2CCC(c3ccccc3)CC2)n1,7.36%
10,CCOCCN1CCN(CC(=O)N2CCCC2)CC1C (stereo unspecified),-3.82%
11,CCc1nnc(C2Cc3ccccc3CN2Cc2cc(C)on2)o1 (stereo unspecified),-7.77%
12,Cc1c(NCc2cccc(C#N)c2)cccc1S(=O)(=O)NC1CC1,42.5%
13,CC(C)(C)c1cnc(CN2CCC(CN3CCOCC3)CC2)o1,3.63%
14,OCCOc1ccc(NCc2cccc3[nH]ccc23)cn1,0.205%
15,Cc1ncccc1C(=O)NCc1ccccc1CN(C)Cc1ccco1,8.35%
16,CN1CCN(C(CNC(=O)c2ccc(Cl)cc2F)c2cccs2)CC1 (stereo unspecified),84.6%
17,Cc1ccc(CC(=O)N2CCOCC2c2c(C)n[nH]c2C)cc1 (stereo unspecified),5.12%
18,Cn1c(CCNc2nccnc2C#N)nc2ccc(F)cc21,-6.92%
19,O=C(C[S+]([O-])Cc1ccc(F)cc1Cl)NC1CCCC1 (stereo unspecified),9.5%
20,Cn1c2ncccc2c(=O)n1CC(=O)NCCC1=CCCCC1,19%
21,CC1CN(C)CCN1C(=O)c1ccc(-n2cnnc2)cc1 (stereo unspecified),2.84%
22,CC(NCC(N)=O)c1c(F)cccc1Cl (stereo unspecified),-0.725%
23,Cc1nc(C)c(C(=O)N2CCN(CCOc3ccccc3C)CC2)o1,1.72%

row,Compound,cytotoxicity at 10 µM
1,O=C(NCCCc1nc(=O)[nH][nH]1)c1ccc(Cl)cn1,-47.6%
2,CO[C@H]1CN(C(=O)OC(C)(C)C)CC1NCc1ccoc1 (stereo partly specified),-51.8%
3,Cc1n[nH]c(C)c1CNC(=O)N(Cc1ccccc1)CC(C)(C)O,1.72%
4,CCO[C@H]1CC[C@H]2[C@H]1OCCN2C(=O)c1nn(C)c2ccccc12,7.28%
5,Cc1cc(C(=O)N2CCc3nc(N4CCCC4)nc(C)c3CC2)c(C)o1,-108%
6,Cc1ncccc1NC(=O)c1nc2c(n1C)CCN(C(=O)C1CC1)C2,-99.6%
7,CCNc1nc2c(s1)C(=O)CN(C(=O)NCc1ccccc1)C2,59.1%
8,COCCN(Cc1ccc(C)cc1)CC1CCOC1 (stereo unspecified),-9.06%
9,COc1ncc(-c2nccn2C(C)CCn2cccn2)cn1 (stereo unspecified),0.728%
10,Cc1ccc2[nH]c(CNC(=O)C3CC4(CCNCC4)CN3C)nc2c1C (stereo unspecified),-9.66%
11,CCC(C)Oc1ccc(CNCCc2c[nH]cn2)cc1Cl (stereo unspecified),1.09%
12,Cc1n[nH]c(C)c1CCCNCc1cn(CCC(N)=O)c2ccccc12,8.45%
13,CC(c1cccs1)N(C)Cc1cnc(-c2ccccn2)nc1 (stereo unspecified),-6.3%
14,O=C(N1CCOCC1)N1CCc2[nH]nc(COc3cccc(Cl)c3)c2C1,-42.2%
15,CN(C)Cc1csc(-c2nccn2Cc2ccsc2)c1,-2.47%
16,Cc1nc2ccc(CN3CC4(CCOC4)CCC3=O)cc2[nH]1 (stereo unspecified),11.7%
17,CC(C)(C)c1nc(CN2CCc3onc(-c4cccc(F)c4)c3C2)no1,6.2%
18,COc1ccc(OC2CCN(C(=O)C3CCCN(C)C3)CC2)cc1 (stereo unspecified),-59.6%
19,CC1=CC(C)(C)N(CN2C(=O)c3ccccc3C2=O)c2ccc(C)cc21,-3.49%
20,Cc1sc2nc(CCN)nc(N3CCN(S(C)(=O)=O)CC3)c2c1C,-32%
21,Cc1nc(-c2cc(Cl)cc3c2OC(CN)C3)c[nH]1 (stereo unspecified),-1.11%
22,CC(c1cccnc1)N(C)Cc1cc(O)c2cc(F)ccc2n1 (stereo unspecified),10.8%
23,CCCc1nc(NCc2c(C)nn(CCC)c2C)c2cnn(C)c2n1,9.66%

row,Compound,cytotoxicity at 10 µM
1,N[C@H]1CCCN(S(=O)(=O)c2ccc(C(=O)NCC(F)F)cc2)C1,-0.566%
2,Cc1ccnc(CC(C)N(C)c2cc(CN)nc(C)n2)c1 (stereo unspecified),-48.9%
3,O=C(Nc1nncs1)N1CCC(CCO)CC1,-2.48%
4,Cc1nnsc1C(=O)NCc1cccnc1N1CCCC(O)C1 (stereo unspecified),1.91%
5,O=C1CC(c2ccc(CO)o2)c2cnn(Cc3ccco3)c2N1 (stereo unspecified),2.77%
6,CC(Cc1cncs1)Nc1ncnc2cccc(F)c12 (stereo unspecified),17.5%
7,CN(CCc1ccccn1)C(=O)c1cn2c(n1)CNCC2,-43.5%
8,Cc1ccc(Sc2ccc(CN3CCC4(CC3)NCCNC4=O)o2)cc1,-6.71%
9,Cc1ccccc1N1CCN(c2cc(N(C)C)ncn2)C(C)C1 (stereo unspecified),19.7%
10,O=C1CC(c2ccccc2)c2cnn(C3CCCC3)c2N1 (stereo unspecified),1.5%
11,O=C(O)CCc1cc2n(n1)CCCN(C(=O)c1cc3ccccc3s1)C2,0.45%
12,COc1ccc2cc(C3CN(C(=O)C4CCOCC4)CCO3)ccc2c1 (stereo unspecified),-8.68%
13,CN(Cc1noc(C(C)(C)C)n1)C1CCCN(c2cccnn2)C1 (stereo unspecified),-7.96%
14,CC(O)CN1CCN(C(=O)c2cc3ccccc3n2C)CC1 (stereo unspecified),2.99%
15,CCN(CC1CCOC1)C(=O)c1ccc(N2CCOCC2)c(F)c1 (stereo unspecified),-2.45%
16,CCc1nc(CN(C(C)=O)C2CCN(CCc3ccncc3)C2)no1 (stereo unspecified),-22.3%
17,COc1cc(C(=O)N2CCCS2(=O)=O)ccc1OC(C)C,-17.6%
18,Clc1ccc(OCCCN2CCOC(Cn3cncn3)C2)cc1 (stereo unspecified),-10%
19,COC(=O)c1cccn1C1CCN(Cc2cnc3ccccn23)CC1,-8.86%
20,Cc1nn(CC(C)C)c(N(C)C)c1CNCc1cc2ccccc2[nH]1,-2.77%
21,COc1cccc(-n2nnc(C(=O)N3CCN(C)CC3C)c2C)c1 (stereo unspecified),-4.05%
22,Cc1noc(C(C)C)c1C(=O)NCCCN1CCCC1,-13.5%
23,Cn1cc(CC(=O)N2CCC(Nc3cccnn3)CC2)c2ccccc21,-9.24%

row,Compound,cytotoxicity at 10 µM
1,CCNCc1ccc(OCc2ccc3c(c2)OCCO3)cc1,2.44%
2,Cc1ccc(CN2Cc3ccccc3OC3(CCC(CO)CC3)C2)s1 (stereo unspecified),-3.11%
3,CCC(=O)N1CCC2(CC1)COCCN2Cc1ccc(F)cc1,-76.5%
4,Cc1ccc(S(=O)(=O)N2CCc3nc(C4CCNCC4)ncc3C2)cc1,-3.24%
5,O=C(NCc1ccco1)[C@@H]1CCO[C@@H]2CCN(CC3CC3)C[C@@H]21,-78.7%
6,Cn1cc(N2CCC3(CCCN(Cc4ccc(F)cc4)C3)C2=O)cn1 (stereo unspecified),-73.4%
7,c1ccc(-c2ncc3c(n2)C2(CCN(CC4CC4)C2)COC3)cc1 (stereo unspecified),0.975%
8,CO[C@@H]1CC[C@H]2[C@H]1OCCN2C(=O)c1ccc(C)nc1,-143%
9,FC1(F)CCN(Cc2cccnc2)CC12CCN(c1ccccn1)C2 (stereo unspecified),23%
10,O=C([C@H]1CCCO1)N1CCCC2(COCCN(c3ccccc3)C2)C1 (stereo partly specified),13.9%
11,O=C(c1cc[nH]n1)N1CCc2onc(COc3cccnc3)c2C1,-70.3%
12,O=C(CCC1CCCC1)NCCn1nc(C2CCNC2)c2nccnc21 (stereo unspecified),6.28%
13,CC(=O)N1CCCCCC1C1CCN(Cc2nnc(C(C)(C)C)o2)CC1 (stereo unspecified),-42.3%
14,c1cc(COC[C@@H]2CCC[C@@]23CNCCO3)ccn1,1.26%
15,CN(C)C1CCC2(CCN(Cc3nccn3C)CC2)c2ccccc21 (stereo unspecified),5.64%
16,Cc1cccc(N2CC[C@@H]3CN(Cc4csc(C)n4)CCO[C@@H]3C2)n1,-4.51%
17,CC(C)Cn1cc2nc(N3CCC(O)CC3)[nH]cc-2c1=O,5.92%
18,CCN(CC)c1ccc(C2c3c(n[nH]c3C)N=C3COC(=O)C32)cc1 (stereo unspecified),4.33%
19,COCCN1C[C@@H]2CC[C@H]1CN(C(=O)c1ccc(Cl)cc1)C2,-8.03%
